Measurements as given in ChEMBL document CHEMBL1177801, “Structure-based design and synthesis of pyrrole derivatives as MEK inhibitors” (Bioorg Med Chem Lett, 2010).
pEC50, pIC50: −log10 of the molar value. Activity calls are given as the source filed them. The calls are words filed in the database; no cut-off is given here.

Experiments:
[1] = target: Dual specificity mitogen-activated protein kinase kinase 1 (Homo sapiens, UniProt Q02750); experiment: Inhibition of MEK1 by cascade assay method
In short: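 Cascade format, compounds serially diluted in DMSO, then in 50 mM HEPES pH 7.3, 10 mM NaCl, 10 mM MgCl2, 0.01% Brij35, 1 mM DTT. Reaction started with 1 nM MEK1 and 400 µM ATP (also run at 10 µM). Product read by IMAP fluorescence polarization. IC50 fitted with standard models.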

COLO 205 = experiment: Cytotoxicity against human COLO205 cells expressing b-Raf V600E mutant after 72 hrs by MTS assay; format: functional, cell-based; settings: COLO 205, 72 h
In short: (§1)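 Human BRAF(V600E) line seeded at 3000–10,000 cells per 96 well, allowed 16 h at 37 °C in humidified 5% CO2. Then exposed 72 h to an eleven-point compound dilution in duplicate. NADH measured by MTS tetrazolium conversion, read at OD 490 nm. EC50 taken from compound concentration vs total NADH.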

[2] = Half life in human liver microsomes; format: ADME, Microsome
[3] = Half life in rat liver microsomes; format: ADME, Microsome
A-375 = experiment: Cytotoxicity against human A375 cells expressing b-Raf V600E mutant after 72 hrs by MTS assay; format: functional, cell-based; settings: A-375, 72 h; in short: as §1
[4] = target: Tyrosine-protein kinase ABL1 (Homo sapiens) (UniProt P00519); experiment: Inhibition of Abl1 at 10 uM
[5] = target: RAC-gamma serine/threonine-protein kinase (Homo sapiens) (UniProt Q9Y243); experiment: Inhibition of AKT3 at 10 uM
[6] = target: RAF proto-oncogene serine/threonine-protein kinase (Homo sapiens) (UniProt P04049); experiment: Inhibition of c-RAF at 10 uM
[7] = target: Calcium/calmodulin-dependent protein kinase type 1D (Homo sapiens) (UniProt Q8IU85); experiment: Inhibition of CamK1delta at 10 uM
[8] = target: Cyclin-dependent kinase 2/cyclin A (Homo sapiens) (UniProt P24941+P20248+P78396); experiment: Inhibition of CDK2/cyclinA at 10 uM; format: protein-complex assay
[9] = target: Hepatocyte growth factor receptor (Homo sapiens) (UniProt P08581); experiment: Inhibition of c-Met at 10 uM
[10] = target: Proto-oncogene tyrosine-protein kinase Src (Homo sapiens) (UniProt P12931); experiment: Inhibition of c-SRC at 10 uM
[11] = target: Epidermal growth factor receptor (Homo sapiens) (UniProt P00533); experiment: Inhibition of EGFR at 10 uM
[12] = target: Glycogen synthase kinase-3 beta (Homo sapiens) (UniProt P49841); experiment: Inhibition of GSK3-beta at 10 uM
[13] = target: Insulin receptor (Homo sapiens) (UniProt P06213); experiment: Inhibition of insulin receptor at 10 uM
[14] = target: T1, Tyrosine-protein kinase JAK3 (Homo sapiens) (UniProt P52333); experiment: Inhibition of JAK3 at 10 uM
T1 sequence (whole entry): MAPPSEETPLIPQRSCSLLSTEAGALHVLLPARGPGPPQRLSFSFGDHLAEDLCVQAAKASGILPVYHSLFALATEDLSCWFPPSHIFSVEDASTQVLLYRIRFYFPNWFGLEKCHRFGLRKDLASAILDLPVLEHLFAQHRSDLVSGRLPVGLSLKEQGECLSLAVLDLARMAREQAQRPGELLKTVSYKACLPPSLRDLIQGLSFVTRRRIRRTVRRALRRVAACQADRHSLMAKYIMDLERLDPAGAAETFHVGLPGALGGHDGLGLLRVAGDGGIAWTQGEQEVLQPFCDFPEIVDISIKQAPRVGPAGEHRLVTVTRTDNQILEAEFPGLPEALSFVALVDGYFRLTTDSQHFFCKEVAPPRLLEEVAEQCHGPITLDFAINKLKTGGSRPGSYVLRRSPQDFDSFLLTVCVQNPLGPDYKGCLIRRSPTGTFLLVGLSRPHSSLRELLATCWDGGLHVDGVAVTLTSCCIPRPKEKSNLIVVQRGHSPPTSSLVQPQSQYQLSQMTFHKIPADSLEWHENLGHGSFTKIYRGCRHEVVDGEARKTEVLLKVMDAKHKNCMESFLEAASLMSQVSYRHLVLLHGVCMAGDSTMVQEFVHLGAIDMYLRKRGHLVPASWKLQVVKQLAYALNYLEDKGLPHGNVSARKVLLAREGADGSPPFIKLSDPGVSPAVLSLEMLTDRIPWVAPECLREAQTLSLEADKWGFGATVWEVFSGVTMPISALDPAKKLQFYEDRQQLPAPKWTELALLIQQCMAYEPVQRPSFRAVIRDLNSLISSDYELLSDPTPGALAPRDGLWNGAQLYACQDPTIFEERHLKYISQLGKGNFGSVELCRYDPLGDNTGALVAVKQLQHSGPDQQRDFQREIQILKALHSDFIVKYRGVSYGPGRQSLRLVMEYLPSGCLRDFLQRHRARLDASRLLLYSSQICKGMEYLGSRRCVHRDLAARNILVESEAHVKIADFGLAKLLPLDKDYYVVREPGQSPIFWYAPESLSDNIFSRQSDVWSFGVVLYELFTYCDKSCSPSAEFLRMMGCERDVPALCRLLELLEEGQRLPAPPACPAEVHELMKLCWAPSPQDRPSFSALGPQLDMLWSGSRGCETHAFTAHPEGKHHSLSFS

[15] = target: Mitogen-activated protein kinase 14 (Homo sapiens) (UniProt Q16539); experiment: Inhibition of P38alpha at 10 uM
[16] = target: Platelet-derived growth factor receptor beta (Homo sapiens) (UniProt P09619); experiment: Inhibition of PDGFRbeta at 10 uM
[17] = target: Protein kinase C alpha type (Homo sapiens) (UniProt P17252); experiment: Inhibition of PKCalpha at 10 uM
[18] = target: Serine/threonine-protein kinase PLK3 (Homo sapiens) (UniProt Q9H4B4); experiment: Inhibition of PLK3 at 10 uM
[19] = target: Tyrosine-protein kinase SYK (Homo sapiens) (UniProt P43405); experiment: Inhibition of Syk at 10 uM
[20] = target: Angiopoietin-1 receptor (Homo sapiens) (UniProt Q02763); experiment: Inhibition of Tie2 at 10 uM
[21] = target: 3-phosphoinositide-dependent protein kinase 1 (PDPK1) (Homo sapiens) (UniProt O15530); experiment: Inhibition of PDK1 at 10 uM
[22] = Clearance in rat at 1 mg/kg, iv and 5 mg/kg, po; format: ADME, organism-based; settings: in vivo
[23] = Volume of distribution at steady state in rat at 1 mg/kg, iv and 5 mg/kg, po; format: ADME, organism-based; settings: in vivo, read-out: Vdss
[24] = Mean residence time in rat at 1 mg/kg, iv; format: ADME, organism-based; parameters: dose 1 mg/kg, route intravenous; settings: in vivo
[25] = Mean residence time in rat at 5 mg/kg, po; format: ADME, organism-based; parameters: dose 5 mg/kg, route oral; settings: in vivo
[26] = Oral bioavailability in rat at 5 mg/kg; format: ADME, organism-based; settings: in vivo

Proto-oncogene tyrosine-protein kinase Src (Homo sapiens), sequence (P12931 2-536 limits assumed): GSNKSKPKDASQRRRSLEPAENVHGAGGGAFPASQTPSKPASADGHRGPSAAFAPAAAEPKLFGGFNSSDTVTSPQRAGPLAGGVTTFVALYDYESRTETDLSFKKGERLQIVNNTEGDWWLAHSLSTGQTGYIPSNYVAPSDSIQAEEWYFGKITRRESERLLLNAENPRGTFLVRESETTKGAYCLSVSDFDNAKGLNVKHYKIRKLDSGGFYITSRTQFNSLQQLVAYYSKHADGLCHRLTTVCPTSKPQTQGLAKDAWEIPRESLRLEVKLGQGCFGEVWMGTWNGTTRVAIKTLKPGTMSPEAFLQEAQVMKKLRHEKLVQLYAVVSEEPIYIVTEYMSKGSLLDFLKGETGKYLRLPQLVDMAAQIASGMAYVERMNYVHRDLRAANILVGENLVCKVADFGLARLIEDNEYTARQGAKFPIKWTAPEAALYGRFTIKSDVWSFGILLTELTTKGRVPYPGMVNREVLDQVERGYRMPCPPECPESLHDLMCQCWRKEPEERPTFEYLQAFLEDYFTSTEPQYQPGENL
Hepatocyte growth factor receptor (Homo sapiens), sequence (P08581 whole entry): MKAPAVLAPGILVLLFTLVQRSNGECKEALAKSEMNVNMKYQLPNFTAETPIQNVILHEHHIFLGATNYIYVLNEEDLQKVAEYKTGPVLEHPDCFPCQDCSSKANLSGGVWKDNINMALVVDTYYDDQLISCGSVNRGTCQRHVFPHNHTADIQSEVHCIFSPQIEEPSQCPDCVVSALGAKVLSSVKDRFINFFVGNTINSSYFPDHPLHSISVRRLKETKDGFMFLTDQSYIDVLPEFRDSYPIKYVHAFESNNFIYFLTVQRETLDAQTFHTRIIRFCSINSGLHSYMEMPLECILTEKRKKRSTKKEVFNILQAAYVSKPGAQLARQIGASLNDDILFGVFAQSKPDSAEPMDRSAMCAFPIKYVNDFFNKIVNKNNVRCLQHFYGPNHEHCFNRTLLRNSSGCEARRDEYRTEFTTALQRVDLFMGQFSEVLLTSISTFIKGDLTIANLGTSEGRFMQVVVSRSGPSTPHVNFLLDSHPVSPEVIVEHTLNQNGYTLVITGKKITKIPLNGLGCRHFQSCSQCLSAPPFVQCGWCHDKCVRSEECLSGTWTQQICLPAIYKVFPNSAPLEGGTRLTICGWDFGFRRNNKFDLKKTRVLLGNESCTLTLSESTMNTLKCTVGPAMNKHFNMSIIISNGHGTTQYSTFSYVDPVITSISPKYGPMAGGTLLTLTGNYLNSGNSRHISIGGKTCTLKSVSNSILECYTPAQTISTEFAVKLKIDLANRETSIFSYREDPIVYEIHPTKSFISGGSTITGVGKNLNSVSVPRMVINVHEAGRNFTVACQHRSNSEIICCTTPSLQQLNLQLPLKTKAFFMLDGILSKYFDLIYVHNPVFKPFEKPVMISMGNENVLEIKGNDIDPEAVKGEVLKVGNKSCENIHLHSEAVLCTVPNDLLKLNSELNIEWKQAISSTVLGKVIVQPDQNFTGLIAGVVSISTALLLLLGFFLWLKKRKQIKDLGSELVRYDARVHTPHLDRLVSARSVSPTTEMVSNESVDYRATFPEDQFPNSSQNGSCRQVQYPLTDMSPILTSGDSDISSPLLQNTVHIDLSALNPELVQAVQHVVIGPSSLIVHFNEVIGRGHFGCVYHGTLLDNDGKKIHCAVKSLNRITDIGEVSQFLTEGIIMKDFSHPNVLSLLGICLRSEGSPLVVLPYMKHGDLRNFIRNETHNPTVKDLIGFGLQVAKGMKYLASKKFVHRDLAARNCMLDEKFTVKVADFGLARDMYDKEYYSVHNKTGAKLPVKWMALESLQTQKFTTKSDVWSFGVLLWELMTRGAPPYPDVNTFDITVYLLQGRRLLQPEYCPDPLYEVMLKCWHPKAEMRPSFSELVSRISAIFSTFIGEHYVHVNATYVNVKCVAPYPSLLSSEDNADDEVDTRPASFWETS
Mitogen-activated protein kinase 14 (Homo sapiens), sequence (Q16539 whole entry): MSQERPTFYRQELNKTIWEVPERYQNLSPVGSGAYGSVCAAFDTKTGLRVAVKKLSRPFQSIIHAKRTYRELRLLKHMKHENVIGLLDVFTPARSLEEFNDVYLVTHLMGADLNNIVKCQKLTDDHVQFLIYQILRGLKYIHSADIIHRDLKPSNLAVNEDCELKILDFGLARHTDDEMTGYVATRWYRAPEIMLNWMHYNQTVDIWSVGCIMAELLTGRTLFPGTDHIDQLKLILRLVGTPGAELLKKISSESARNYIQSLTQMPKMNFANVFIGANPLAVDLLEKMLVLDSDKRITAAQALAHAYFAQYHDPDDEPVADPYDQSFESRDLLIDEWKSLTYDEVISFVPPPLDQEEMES
Angiopoietin-1 receptor (Homo sapiens), sequence (Q02763 whole entry): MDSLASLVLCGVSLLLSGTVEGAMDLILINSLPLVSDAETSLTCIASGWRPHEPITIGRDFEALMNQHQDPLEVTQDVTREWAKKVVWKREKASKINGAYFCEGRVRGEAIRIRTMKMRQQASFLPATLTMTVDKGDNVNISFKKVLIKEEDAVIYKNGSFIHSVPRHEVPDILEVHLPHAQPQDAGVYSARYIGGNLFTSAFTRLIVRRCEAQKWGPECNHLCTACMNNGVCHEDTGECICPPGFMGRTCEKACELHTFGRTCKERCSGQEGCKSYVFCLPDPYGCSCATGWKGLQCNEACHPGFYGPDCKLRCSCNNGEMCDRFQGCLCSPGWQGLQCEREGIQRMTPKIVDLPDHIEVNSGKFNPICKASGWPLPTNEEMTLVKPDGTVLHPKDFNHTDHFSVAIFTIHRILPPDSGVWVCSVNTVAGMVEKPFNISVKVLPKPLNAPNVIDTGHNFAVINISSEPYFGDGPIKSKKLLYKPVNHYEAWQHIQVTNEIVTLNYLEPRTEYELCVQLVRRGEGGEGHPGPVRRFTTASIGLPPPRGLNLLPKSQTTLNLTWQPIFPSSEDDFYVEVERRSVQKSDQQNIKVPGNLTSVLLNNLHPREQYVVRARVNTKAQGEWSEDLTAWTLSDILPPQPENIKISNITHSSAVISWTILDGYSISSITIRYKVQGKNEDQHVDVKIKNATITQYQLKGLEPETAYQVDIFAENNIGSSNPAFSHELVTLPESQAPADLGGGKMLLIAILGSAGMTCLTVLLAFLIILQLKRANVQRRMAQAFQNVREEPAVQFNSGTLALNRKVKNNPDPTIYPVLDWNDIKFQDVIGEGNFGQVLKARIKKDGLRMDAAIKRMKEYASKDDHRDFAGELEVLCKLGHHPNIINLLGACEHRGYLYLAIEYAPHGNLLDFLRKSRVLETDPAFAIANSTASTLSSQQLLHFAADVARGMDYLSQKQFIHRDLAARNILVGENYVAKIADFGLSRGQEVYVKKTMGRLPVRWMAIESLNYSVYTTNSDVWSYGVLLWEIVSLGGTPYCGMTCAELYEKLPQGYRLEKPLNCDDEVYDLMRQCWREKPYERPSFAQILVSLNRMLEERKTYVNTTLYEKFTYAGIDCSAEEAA
RAF proto-oncogene serine/threonine-protein kinase (Homo sapiens), sequence (P04049 whole entry): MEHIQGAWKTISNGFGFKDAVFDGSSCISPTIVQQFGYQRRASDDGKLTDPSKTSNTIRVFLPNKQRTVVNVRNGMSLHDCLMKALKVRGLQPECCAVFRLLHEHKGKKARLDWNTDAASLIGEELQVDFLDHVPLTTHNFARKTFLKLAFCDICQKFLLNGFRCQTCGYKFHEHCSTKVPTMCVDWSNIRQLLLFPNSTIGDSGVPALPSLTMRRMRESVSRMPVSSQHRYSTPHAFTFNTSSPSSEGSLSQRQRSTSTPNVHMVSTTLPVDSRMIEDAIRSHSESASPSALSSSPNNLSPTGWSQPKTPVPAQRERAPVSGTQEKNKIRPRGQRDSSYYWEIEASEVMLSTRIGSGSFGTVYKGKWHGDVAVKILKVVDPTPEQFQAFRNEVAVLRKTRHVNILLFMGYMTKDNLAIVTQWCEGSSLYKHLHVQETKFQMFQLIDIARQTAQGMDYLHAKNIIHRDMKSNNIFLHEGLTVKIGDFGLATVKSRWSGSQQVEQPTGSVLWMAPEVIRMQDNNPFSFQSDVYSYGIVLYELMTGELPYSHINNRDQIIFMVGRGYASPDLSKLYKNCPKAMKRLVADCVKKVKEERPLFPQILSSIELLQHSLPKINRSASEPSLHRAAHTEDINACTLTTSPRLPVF

pIC50 [1]	half-life [2]	half-life [3]	SMILES	pEC50 (COLO 205)	pEC50 (A-375)	other results
7.70	8 min	2 min	CC(=O)n1cc(C(=O)NOCCO)c(Nc2ccc(I)cc2F)c1C	5.00	–	–
7.14	29 min	21 min	CC(=O)n1cc(C(=O)O)c(Nc2ccc(I)cc2F)c1C	4.68	–	–
6.66	29 min	20 min	CC(=O)n1cc(Nc2ccc(I)cc2F)c(C(=O)O)c1	< 4.30	–	–
7.38	123 min	7 min	CC(=O)c1cc(C(=O)O)c(Nc2ccc(I)cc2F)n1C	5.15	5.58	–
–	36 min	14 min	CC(=O)c1cc(C(=O)NOCCO)c(Nc2ccc(I)cc2F)n1C	7.92	7.85	Vd [23]: 2.9 L/kg; MRT [24]: 55.8 min; MRT [25]: 384 min; bioavailability [26]: 46%
7.05	95 min	10 min	CC(=O)c1cc(C(=O)NCCCO)c(Nc2ccc(I)cc2F)n1C	6.89	6.50	–
7.96	3 min	6 min	CC(=O)n1cc(Nc2ccc(I)cc2F)c(C(=O)NOCCO)c1	5.51	–	–
7.52	15 min	13 min	CC(=O)c1cc(C(=O)N2CC(O)C2)c(Nc2ccc(I)cc2F)n1C	7.49	7.01	inhibition [4]: inactive; inhibition [5]: inactive; inhibition [6]: inactive; inhibition [7]: inactive; inhibition [8]: inactive; inhibition [9]: inactive; inhibition [10]: inactive; inhibition [11]: inactive; inhibition [12]: inactive; inhibition [13]: inactive; inhibition [14]: inactive; inhibition [15]: inactive; inhibition [16]: inactive; inhibition [17]: inactive; inhibition [18]: inactive; inhibition [19]: inactive; inhibition [20]: inactive; inhibition [21]: inactive

Second part, the compound before the results:

SMILES	pIC50 [1]	half-life [2]	half-life [3]	pEC50 (COLO 205)	pEC50 (A-375)	other results
CC(=O)c1cc(C(=O)N2CC[C@@H](O)C2)c(Nc2ccc(I)cc2F)n1C	7.89	14 min	9 min	7.08	6.90	inhibition [4]: inactive; inhibition [5]: inactive; inhibition [6]: inactive; inhibition [7]: inactive; inhibition [8]: inactive; inhibition [9]: inactive; inhibition [10]: inactive; inhibition [11]: inactive; inhibition [12]: inactive; inhibition [13]: inactive; inhibition [14]: inactive; inhibition [15]: inactive; inhibition [16]: inactive; inhibition [17]: inactive; inhibition [18]: inactive; inhibition [19]: inactive; inhibition [20]: inactive; inhibition [21]: inactive
CC(=O)c1c(F)c(C(=O)NOC[C@H](O)CO)c(Nc2ccc(I)cc2F)n1C	7.54	107 min	28 min	7.35	7.14	–
CC(=O)c1cc(C(=O)NOC[C@@H](O)CO)c(Nc2ccc(I)cc2F)n1C	7.96	150 min	68 min	7.96	7.77	–
CC(=O)c1c(Cl)c(C(=O)NOC[C@@H](O)CO)c(Nc2ccc(I)cc2F)n1C	7.89	38 min	30 min	7.74	7.54	–
CC(=O)c1cc(C(=O)NOC[C@H](O)CO)c(Nc2ccc(I)cc2F)n1C	7.70	> 200 min	29 min	7.48	7.44	clearance [22]: 48 mL/min/kg; Vd [23]: 2.1 L/kg; MRT [24]: 43.2 min; MRT [25]: 444 min; bioavailability [26]: 19%
CC(=O)c1c(Cl)c(C(=O)NOC[C@H](O)CO)c(Nc2ccc(I)cc2F)n1C	7.49	52 min	23 min	7.64	7.34	clearance [22]: 7.1 mL/min/kg; Vd [23]: 0.361 L/kg; MRT [24]: 51 min; MRT [25]: 246 min; bioavailability [26]: 40%
CC(=O)c1c(Cl)c(C(=O)NOCCO)c(Nc2ccc(I)cc2F)n1C	7.74	7 min	6 min	8.15	7.55	–
CC(=O)c1cc(C(=O)NOC(CO)CO)c(Nc2ccc(I)cc2F)n1C	7.72	90 min	16 min	7.70	7.48	–
CC(=O)c1cc(C(=O)NOCCCO)c(Nc2ccc(I)cc2F)n1C	7.34	43 min	13 min	6.98	6.75	–
CC(=O)c1cc(C(=O)N2CC(N)C2)c(Nc2ccc(I)cc2F)n1C	8.15	55 min	64 min	7.43	7.41	inhibition [4]: inactive; inhibition [5]: inactive; inhibition [6]: inactive; inhibition [7]: inactive; inhibition [8]: inactive; inhibition [9]: inactive; inhibition [10]: inactive; inhibition [11]: inactive; inhibition [12]: inactive; inhibition [13]: inactive; inhibition [14]: inactive; inhibition [15]: inactive; inhibition [16]: inactive; inhibition [17]: inactive; inhibition [18]: inactive; inhibition [19]: inactive; inhibition [20]: inactive; inhibition [21]: inactive
CC(=O)c1c(F)c(C(=O)NOC[C@@H](O)CO)c(Nc2ccc(I)cc2F)n1C	7.72	115 min	49 min	7.24	7.32	–
